Series [1] can be described thus: Antimetabolic activity against primary rabbit kidney cells assessed as inhibition of [2-14C]dUrd incorporation into DNA after 16 hrs. It is filed as ADME, cell-based, Oryctolagus cuniculus. Put shortly:
(§1)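 Compound added to primary rabbit kidney cell cultures together with the radiolabeled DNA precursor. Input per 10^? cells: [methyl-3H]dThd 0.12 μCi/0.01 nmol, [2-14C]dUrd 14 μCi/250 nmol. Incorporation measured after 16 h incubation. Value is the concentration giving 50% inhibition of precursor incorporation.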

For series [2], the system named is Human alphaherpesvirus 1. Nature of the series: Antiviral activity against Herpes simplex virus-1 KOS infected in primary rabbit kidney cells assessed as inhibition of virus-induced cytopathogenicity treated immediately after virus adsorption measured 2 to 3 days after virus infection. It is filed as functional. The settings on record: Human alphaherpesvirus 1, KOS. On the technique in general: Cytopathic effects are the visible damage that an infection or toxin causes in cultured cells.

Series [3] deals with Human alphaherpesvirus 2. Nature of the series: Antiviral activity against Herpes simplex virus-2 LYONS infected in primary rabbit kidney cells assessed as inhibition of virus-induced cytopathogenicity treated immediately after virus adsorption measured 2 to 3 days after virus infection. It is filed as functional. The settings on record: Human alphaherpesvirus 2, LYONS.
In series [4] the test system is Human alphaherpesvirus 2. Description: Antiviral activity against Herpes simplex virus-2 196 infected in primary rabbit kidney cells assessed as inhibition of virus-induced cytopathogenicity treated immediately after virus adsorption measured 2 to 3 days after virus infection. Type of series: functional. Conditions: Human alphaherpesvirus 2, 196.
Series [5] has as its system Human alphaherpesvirus 1. Nature of the series: Antiviral activity against Herpes simplex virus-1 KOS infected in human skin fibroblast cells assessed as inhibition of virus-induced cytopathogenicity treated immediately after virus adsorption measured 2 to 3 days after virus infection. It is filed as functional. Conditions: Human alphaherpesvirus 1, KOS.
For series [6], the system named is Vesicular stomatitis virus. Description: Antiviral activity against Vesicular stomatitis virus infected in primary rabbit kidney cells assessed as inhibition of virus-induced cytopathogenicity treated immediately after virus adsorption measured 2 to 3 days after virus infection. Type of series: functional.
The nature of series [7]: Antimetabolic activity against primary rabbit kidney cells assessed as inhibition of [methyl-3H]dThd incorporation into DNA after 16 hrs. It is filed as ADME, cell-based, Oryctolagus cuniculus. Put shortly: as §1
A further series concerns Vaccinia virus. Nature of the series: Antiviral activity against Vaccinia virus infected in primary rabbit kidney cells assessed as growth inhibition at 100 ug/ml treated immediately after virus adsorption measured 24 to 48 hrs after virus infection. Conditions: Orthopoxvirus vaccinia. Type of series: functional, organism-based.
Series [8] relates to Human alphaherpesvirus 1. Nature of the series: Antiviral activity against Herpes simplex virus-1 KOS infected in primary rabbit kidney cells assessed as log reduction in virus yield at 100 ug/ml treated immediately after virus adsorption measured 24 to 48 hrs after virus infection. Type of series: functional.
The nature of series [9]: Antiviral index, ratio of minimal toxic dose require to inhibit cellular DNA synthesis in primary rabbit kidney cells by 50% to minimal effective dose require to inhibit HSV1 KOS cytopathogenicity. It is filed as toxicity, cell-based. Put shortly: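 Ratio of two doses. Numerator: dose inhibiting cellular DNA synthesis by 50%, measured as dThd or dUrd incorporation over 16 h. Denominator: minimal dose inhibiting HSV-1 KOS cytopathogenicity. For the CPE assay, virus input was 100 CCID50 per culture and compound was added right after adsorption. CPE was scored once untreated infected controls reached full CPE, generally at 2-3 days.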

The test system of series [10] is Human alphaherpesvirus 1. Nature of the series: Antiviral activity against Herpes simplex virus-1 KOS infected in human skin fibroblast cells assessed as inhibition of virus-induced cytopathogenicity at 200 ug/ml treated immediately after virus adsorption measured 2 to 3 days after virus infection. It is filed as functional, organism-based.
The subject of series [11] is Human alphaherpesvirus 1. Description: Antiviral activity against Herpes simplex virus-1 KOS infected in primary rabbit kidney cells assessed as inhibition of virus-induced cytopathogenicity at 200 ug/ml treated immediately after virus adsorption measured 2 to 3 days after virus infection. Type of series: functional, organism-based.
Series [12] deals with Human alphaherpesvirus 2. Description: Antiviral activity against Herpes simplex virus-2 196 infected in primary rabbit kidney cells assessed as inhibition of virus-induced cytopathogenicity at 200 ug/ml treated immediately after virus adsorption measured 2 to 3 days after virus infection. It is filed as functional, organism-based.
Series [13] concerns Human alphaherpesvirus 2. Description: Antiviral activity against Herpes simplex virus-2 LYONS infected in primary rabbit kidney cells assessed as inhibition of virus-induced cytopathogenicity at 200 ug/ml treated immediately after virus adsorption measured 2 to 3 days after virus infection. It is filed as functional, organism-based.

Converted amounts (≈) assume the structure as drawn. The source made the active and inactive calls. The calls are words filed in the database; no cut-off is given here. Where only a bound is given, the exact number is not on record here.

As for `Cc1cn([C@@H]2O[C@H](CO)[C@@H](O)[C@@H]2O)c(=O)[nH]c1=O`, the MIC is 300 µg/mL (≈ 1160 µM) in [1]; 0.2 µg/mL (≈ 0.775 µM) with Human alphaherpesvirus 1 [2]; 0.3 µg/mL (≈ 1.16 µM) with Human alphaherpesvirus 2 [3]; 0.4 µg/mL (≈ 1.55 µM) in the series with Human alphaherpesvirus 2 [4]; 0.1 µg/mL (≈ 0.387 µM) in the series with Human alphaherpesvirus 1 [5]; more than 200 µg/mL in series [6]. Further, in series [7], the MIC was 300 µg/mL (≈ 1160 µM).

In the case of `CCc1cn([C@@H]2O[C@H](CO)[C@@H](O)[C@@H]2O)c(=O)nc1N`, the MIC was more than 200 µg/mL in series [1], 100 µg/mL (≈ 369 µM) in the series with Human alphaherpesvirus 1 [2], 20 µg/mL (≈ 73.7 µM) with Human alphaherpesvirus 1 [5] and more than 200 µg/mL in series [6].

For `CCc1cn([C@@H]2O[C@H](CO)[C@@H](O)[C@@H]2O)c(=O)[nH]c1=O`, the MIC in series [1] was more than 200 µg/mL; in the series on Human alphaherpesvirus 1 [2] it was 2 µg/mL (≈ 7.35 µM); in the series on Human alphaherpesvirus 2 [3] it was 10 µg/mL (≈ 36.7 µM); in the series with Human alphaherpesvirus 2 [4] it was 20 µg/mL (≈ 73.5 µM); in the series on Human alphaherpesvirus 1 [5], 2 µg/mL (≈ 7.35 µM); in series [6], more than 200 µg/mL. In series [7], the MIC was more than 200 µg/mL. The inhibition result in the series with Vaccinia virus is “inactive”. Further, the log10PFU/ml in the series on Human alphaherpesvirus 1 [8] is listed as more than 3. Further, the selectivity ratio in series [9] is more than 100.

`Nc1ccn([C@@H]2O[C@H](CO)[C@@H](O)[C@@H]2O)c(=O)n1` [CYTARABINE]: the MIC in series [1] was determined as 0.05 µg/mL (≈ 0.206 µM); with Human alphaherpesvirus 1 [2], 0.03 µg/mL (≈ 0.123 µM); with Human alphaherpesvirus 2 [3], 0.04 µg/mL (≈ 0.164 µM); with Human alphaherpesvirus 2 [4] it was 0.03 µg/mL (≈ 0.123 µM); in the series on Human alphaherpesvirus 1 [5] it was 0.02 µg/mL (≈ 0.0822 µM); in series [6], 4 µg/mL (≈ 16.4 µM). For the same molecule, the MIC in series [7] is 0.1 µg/mL (≈ 0.411 µM).

Regarding `CCc1cn([C@H]2O[C@H](CO)[C@@H](O)[C@@H]2O)c(=O)nc1N`, the inhibition entry in the series with Human alphaherpesvirus 1 [10], in the series with Human alphaherpesvirus 1 [11], in the series with Human alphaherpesvirus 2 [12] and with Human alphaherpesvirus 2 [13] was “inactive” throughout.

As for `O=c1ccn([C@@H]2O[C@H](CO)[C@@H](O)[C@@H]2O)c(=O)[nH]1` [ARAURIDINE], the MIC in series [1] was more than 400 µg/mL; in the series with Human alphaherpesvirus 1 [2], 20 µg/mL (≈ 81.9 µM); with Human alphaherpesvirus 2 [3], 20 µg/mL (≈ 81.9 µM); in the series on Human alphaherpesvirus 2 [4] it was 20 µg/mL (≈ 81.9 µM); in the series on Human alphaherpesvirus 1 [5], 20 µg/mL (≈ 81.9 µM); in series [6] it was more than 200 µg/mL. For the same molecule, the MIC in series [7] is 300 µg/mL (≈ 1230 µM).

`CCc1cn([C@H]2O[C@H](CO)[C@@H](O)[C@@H]2O)c(=O)[nH]c1=O`: the inhibition result in the series on Human alphaherpesvirus 1 [10], in the series with Human alphaherpesvirus 1 [11], in the series on Human alphaherpesvirus 2 [12] and in the series with Human alphaherpesvirus 2 [13] was “inactive” in each case.

(Values after ChEMBL document CHEMBL3227988, “Synthesis and antiviral activities of arabinofuranosyl-5-ethylpyrimidine nucleosides. Selective antiherpes activity of 1-(beta-D-arabinofuranosyl)-5-ethyluracil” (J Med Chem, 1979).)
